In brackets after ≈: the same amount, converted by molar mass. Activity calls are given as the source filed them. No cut-off for these calls is given here.

The subject of experiment [1] is Candida albicans. The experiment is described as follows: Antimicrobial activity against Candida albicans intact biofilms. The class given is functional. The method in brief: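 Biofilm formed in polystyrene wells from 1 x 10^6 cells/ml, 48 h at 37°C in MOPS-buffered RPMI 1640, washed once. Intact biofilm exposed in the same well to twofold serial drug dilutions (1,024 to 0.0313 µg/ml) at 37°C for 48 h (caspofungin 24 h), with drug-free controls. Metabolic activity measured by XTT plus 1 µM menadione, absorbance at 490 nm.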

In experiment [2] the test system is Candida albicans. The experiment is described as follows: Antimicrobial activity against Chk1 deficient Candida albicans CHK21 at planktonic cell density of 10^3 cells/ml after 48 hrs by XTT assay. The class given is functional. To be noted: CHK21, 48 h. The method, boiled down:
(§1)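 YNB-grown yeast (50 mM glucose, room temperature, shaken, to ~2 x 10^8 cells/ml) washed into MOPS-buffered RPMI 1640 with L-glutamine and set to the stated density. Exposed to twofold serial drug dilutions (1,024 to 0.0313 µg/ml) at 37°C, 48 h (caspofungin 24 h), with drug-free controls. Read-out: XTT (0.5 g/liter) plus 1 µM menadione, formazan at 490 nm.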

Experiment [3] concerns Candida albicans. Kind of experiment: Antimicrobial activity against Candida albicans GDH2346 intact biofilms after 48 hrs by XTT assay. The class given is functional. The conditions noted are these: GDH2346, 48 h. The method, boiled down: (§2)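 Biofilm seeded at 1 x 10^6 cells/ml in RPMI in polystyrene microtiter wells and grown 48 h at 37°C in a moist chamber. Washed once and drug added to the same well (twofold dilutions, 1,024 to 0.0313 µg/ml) for 48 h at 37°C (caspofungin 24 h). Read-out: XTT/menadione reduction at 490 nm.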

Experiment [4] relates to Candida albicans. Kind of experiment: Antimicrobial activity against Candida albicans GDH2346 dissociated biofilms at cell density of 10^8 cells/ml after 48 hrs by XTT assay. The class given is functional. To be noted: GDH2346, 48 h. The method in brief: (§3)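 Polystyrene-well biofilms (48 h, 37°C) washed, then broken up in 100 µl RPMI by scraping and aspiration. Cells used undiluted (about 2 x 10^8 cells/ml equivalent) or adjusted by A600 against a hemacytometer-calibrated yeast standard curve. Drug exposure at 37°C for 48 h (caspofungin 24 h), then XTT/menadione read at 490 nm.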

The subject of experiment [5] is Candida albicans. Kind of experiment: Antimicrobial activity against Cdr1, Cdr2 and Mdr1 deficient Candida albicans DSY1050 at planktonic cell density of 10^8 cells/ml after 48 hrs by XTT assay. Type of experiment: functional. To be noted: DSY1050, 48 h. The method in brief:
as §1

Experiment [6] deals with Candida albicans. The experiment is described as follows: Inhibition of metabolic activity in Candida albicans SC5314 at 32 ug/ml in presence of 2 ug/ml calcineurin pathway inhibitor FK506. The class given is functional. The arrangement: scale not given: the % may be the effect or the level left. The method in brief:
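SC5314 fluconazole susceptibility tested with or without FK506. Cell suspension, drug and FK506 volumes set to the final concentrations in 200 µl. Incubation at 37°C for 48 h, then metabolic activity by XTT/menadione at 490 nm.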

For experiment [7], the system named is Candida albicans. The experiment is described as follows: Antimicrobial activity against Candida albicans SC5314 dissociated biofilms grown on polyvinylchloride catheter surface at cell density of 10^8 cells/ml at 0.25 to 8 ug/ml by XTT assay. The class given is functional, organism-based. The method, boiled down:
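1-cm discs of denture acrylic, PVC catheter or silicone elastomer-coated latex catheter, ethylene-oxide sterilised. Seeded with 1 ml of 1 x 10^6 cells/ml, adhesion 90 min at 37°C, washed, grown 48 h at 37°C in RPMI. Biofilm scraped off, set to 1 x 10^3 or 1 x 10^8 cells/ml, exposed to fluconazole, read by XTT at 490 nm.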

Experiment [8] deals with Candida albicans. Kind of experiment: Antimicrobial activity against Candida albicans SC5314 at planktonic cell density of 10^8 cells/ml after 48 hrs by XTT assay. Type of experiment: functional. The conditions noted are these: SC5314, 48 h. The method, boiled down:
as §1

Experiment [9] deals with Candida albicans. The experiment is described as follows: Antimicrobial activity against Candida albicans SC5314 intact biofilms after 48 hrs by XTT assay. To be noted: SC5314, 48 h. Type of experiment: functional. The method in brief: as §2
In experiment [10] the test system is Candida albicans. The experiment is described as follows: Antimicrobial activity against Chk1 deficient Candida albicans CHK21 dissociated biofilms at cell density of 10^8 cells/ml after 48 hrs by XTT assay. Type of experiment: functional. The conditions noted are these: CHK21, 48 h. The method, boiled down: as §3
The subject of experiment [11] is Candida albicans. Kind of experiment: Antimicrobial activity against Candida albicans FH1 dissociated biofilms at cell density of 10^3 cells/ml after 48 hrs by XTT assay. Type of experiment: functional. To be noted: FH1, 48 h. The method, boiled down: as §3
The subject of experiment [12] is Candida albicans. The experiment is described as follows: Antimicrobial activity against Candida albicans FH1 intact biofilms after 48 hrs by XTT assay. Type of experiment: functional. To be noted: FH1, 48 h. The method in brief:
as §2

For experiment [13], the system named is Candida albicans. The experiment is described as follows: Antimicrobial activity against fluconazole-resistant Candida albicans FH5 dissociated biofilms at cell density of 10^3 cells/ml after 48 hrs by XTT assay. Type of experiment: functional. To be noted: FH5, 48 h. The method, boiled down:
as §3

The test system of experiment [14] is Candida albicans. The experiment is described as follows: Antimicrobial activity against Chk1 deficient Candida albicans CHK21 intact biofilms after 48 hrs by XTT assay. The class given is functional. To be noted: CHK21, 48 h. The method in brief:
as §2

In experiment [15] the test system is Candida albicans. The experiment is described as follows: Antimicrobial activity against Cdr1, Cdr2 and Mdr1 deficient Candida albicans DSY1050 at planktonic cell density of 10^3 cells/ml after 48 hrs by XTT assay. To be noted: DSY1050, 48 h. The class given is functional. The method in brief:
as §1

Consider `OC(Cn1cncn1)(Cn1cncn1)c1ccc(F)cc1F` [FLUCONAZOLE], for which the MIC in [1] is above 1020 µg/mL. Besides, the MIC80 in experiment [2] is 0.125 µg/mL (≈ 0.408 µM); in experiment [3], above 512 µg/mL; in [4], above 64 µg/mL; in experiment [5], above 64 µg/mL; in [8], above 256 µg/mL; in experiment [9] it was above 512 µg/mL. Also, the MIC80 in [10] is above 64 µg/mL; in experiment [11], 2 µg/mL (≈ 6.53 µM); in [12] it was above 512 µg/mL; in experiment [13] it was 64 µg/mL (≈ 209 µM); in [14], above 64 µg/mL; in [15], 0.25 µg/mL (≈ 0.816 µM). Also, the Activity in experiment [6] is on record as 17%. For the same compound, in experiment [7], the result was inactive.
